From PubChem BioAssay AID1737 (Vanderbilt High Throughput Screening Facility, 2009)
Records with an inconclusive call do not appear. Calls of active or inactive are those of the source.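 How the source made its calls: active means converged dose curve in at least two of three replicates, even with few points beside the midpoint; inactive means the rest, inconclusive results apart.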

Target: Solute carrier family 12 member 5 (Homo sapiens) (UniProt Q9H2X9)
Experiment: KCC2 cotransporter modulators, thallium uptake, dose response, cell-based, HEK293-KCC2, thallium flux, FluoZin2, sodium-free, assay 3 (AID 1737)
Settings: HEK293-KCC2, thallium flux FluoZin2 fluorescence, Na-free
Method in brief: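 compound = 11 doses, 3-fold steps, 30 µM top | assay system = HEK cells expressing human KCC2 cotransporter | controls = bumetanide as positive control | reagent = thallium sulfate stimulus | measure = EC50 from normalized thallium-flux slope | replication = triplicate | buffer or medium = Sodium-free N-methylglucamine chloride assay buffer | measured by = FluoZin2 fluorescence, 480/540 nm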

Sequence of Solute carrier family 12 member 5 (Homo sapiens) (Q9H2X9 whole entry, looked up): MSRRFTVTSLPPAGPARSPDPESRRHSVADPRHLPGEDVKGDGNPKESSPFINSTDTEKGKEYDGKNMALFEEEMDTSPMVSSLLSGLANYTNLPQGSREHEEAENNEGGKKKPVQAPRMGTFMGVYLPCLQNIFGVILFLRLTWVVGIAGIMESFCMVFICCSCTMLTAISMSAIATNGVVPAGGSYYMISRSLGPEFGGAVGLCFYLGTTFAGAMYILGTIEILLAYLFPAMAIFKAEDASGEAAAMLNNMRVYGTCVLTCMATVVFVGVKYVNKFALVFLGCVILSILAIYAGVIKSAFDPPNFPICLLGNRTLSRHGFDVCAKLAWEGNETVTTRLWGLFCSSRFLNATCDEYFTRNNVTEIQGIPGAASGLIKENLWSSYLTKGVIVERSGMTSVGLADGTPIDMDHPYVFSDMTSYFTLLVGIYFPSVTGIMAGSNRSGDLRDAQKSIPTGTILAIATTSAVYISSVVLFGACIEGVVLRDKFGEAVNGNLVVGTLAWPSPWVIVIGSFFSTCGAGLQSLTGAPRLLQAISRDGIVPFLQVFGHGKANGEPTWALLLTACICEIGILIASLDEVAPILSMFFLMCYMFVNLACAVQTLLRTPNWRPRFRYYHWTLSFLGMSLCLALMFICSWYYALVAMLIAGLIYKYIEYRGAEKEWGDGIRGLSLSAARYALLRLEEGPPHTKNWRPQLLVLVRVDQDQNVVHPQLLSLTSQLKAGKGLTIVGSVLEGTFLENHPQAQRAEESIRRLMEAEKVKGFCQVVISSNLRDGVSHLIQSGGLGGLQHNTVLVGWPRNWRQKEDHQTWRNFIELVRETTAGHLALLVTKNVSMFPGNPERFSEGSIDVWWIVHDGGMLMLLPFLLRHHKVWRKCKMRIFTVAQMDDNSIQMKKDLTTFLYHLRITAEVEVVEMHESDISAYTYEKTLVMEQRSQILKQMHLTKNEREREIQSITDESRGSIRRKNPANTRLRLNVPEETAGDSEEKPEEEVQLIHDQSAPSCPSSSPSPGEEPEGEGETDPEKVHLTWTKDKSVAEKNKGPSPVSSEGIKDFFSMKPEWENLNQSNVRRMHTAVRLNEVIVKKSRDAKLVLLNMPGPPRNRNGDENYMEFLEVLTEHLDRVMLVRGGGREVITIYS

| SMILES | EC50 |
| --- | --- |
| Cc1ccc(-c2n[nH]c(=S)n2/N=C/C=C\c2ccccc2[N+](=O)[O-])cc1 | inactive |
| COc1cccc(/C=c2\s/c(=C/C(=O)c3ccc(C)cc3)[nH]c2=O)c1OC | inactive |
| O=[N+]([O-])c1ccccc1/C=C/C=N/n1c(-c2ccc(Cl)cc2)n[nH]c1=S | inactive |
| Fc1cccc(F)c1/C=N/NC(=S)Nc1cccnc1 | inactive |
| NC(=S)N=Nc1c(O)n(Cc2ccccc2)c2ccccc12 | inactive |
| O=C(NC(=S)Nc1ccc2c(c1)OCO2)c1ccc(Cl)cc1 | inactive |
| O=c1c2ccccc2[nH]c(=S)n1CCN1CCC(=C(c2ccc(F)cc2)c2ccc(F)cc2)CC1 | inactive |
| COc1ccc(N2C(=S)N=C(Nc3cccc(C)c3)C23CCCCC3)cc1 | 417 nM |
| CC(=O)c1cccc(NC(=S)NC(=O)c2ccc(C)cc2)c1 | 288 nM |
| O=[N+]([O-])c1ccc(-c2cn(-c3ccccc3F)c(=S)[nH]2)cc1 | 318 nM |
| Cc1onc(-c2ccccc2Cl)c1C(=O)NC(=S)Nc1ccc(C(C)C)cc1 | inactive |
| CCOc1cccc(C(=O)NC(=S)Nc2cccc(C)c2)c1 | inactive |
| COc1ccc(-c2nnc(-c3ccc(OCC(C)C)cc3)o2)cc1 | inactive |
| O=C(NC(=S)Nc1cccc2cccnc12)c1cccs1 | inactive |
